In ChEMBL document CHEMBL4321882, “α-Helix-Mimicking Sulfono-γ-AApeptide Inhibitors for p53-MDM2/MDMX Protein-Protein Interactions” (J Med Chem, 2020):
pIC50, pKd: −log10 of the molar value. Active and inactive are the calls of the source. The calls are words filed in the database; no cut-off is given here.

Columns and labels:
[1] = molecular target: T1, E3 ubiquitin-protein ligase Mdm2 (Homo sapiens, UniProt Q00987); experiment: Binding affinity to human MDM2 expressed in Escherichia coli expression system by using (FITC)-labeled p53 peptide based fluorescence polarization competitive assay; conditions: for pIC50: read-out: IC50
Target sequence in this assay (Q00987 whole entry): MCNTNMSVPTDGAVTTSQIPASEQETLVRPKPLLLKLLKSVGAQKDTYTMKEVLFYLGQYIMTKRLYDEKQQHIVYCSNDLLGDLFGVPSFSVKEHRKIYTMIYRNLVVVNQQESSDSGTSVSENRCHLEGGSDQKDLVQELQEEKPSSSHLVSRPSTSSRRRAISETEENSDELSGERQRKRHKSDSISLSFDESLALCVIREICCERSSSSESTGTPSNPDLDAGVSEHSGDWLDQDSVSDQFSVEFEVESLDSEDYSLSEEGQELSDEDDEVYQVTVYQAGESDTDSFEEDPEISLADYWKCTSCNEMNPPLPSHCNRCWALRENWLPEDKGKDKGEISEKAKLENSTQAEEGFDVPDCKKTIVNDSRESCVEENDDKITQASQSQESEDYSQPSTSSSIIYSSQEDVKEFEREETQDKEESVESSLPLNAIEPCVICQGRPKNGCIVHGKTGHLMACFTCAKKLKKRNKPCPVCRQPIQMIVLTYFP

[2] = Enzymatic stability assessed as alpha-chymotrypsin (unknown origin)-mediated compound hydrolysis at pH 7.8 at 0.1 mg/ml incubated for 24 hrs by HPLC-MS analysis; format: ADME; conditions: human, buffer, pH 7.8, 24 h
Outline: (§1)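 Compound (0.1 mg/mL) was incubated with 0.1 mg/mL α-chymotrypsin or pronase in 100 mM ammonium bicarbonate, pH 7.8, at 37 °C for 24 h. Mixtures were concentrated by speed vacuum to remove water and buffer salt. Residual compound was then analysed by HPLC-MS.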

[3] = molecular target: Cellular tumor antigen p53 (Homo sapiens) (UniProt P04637); experiment: Activation of p53 in human U2OS cells cotransfected with BP100-luc and CMV-lacZ gene assessed as luciferase gene expression at 30 uM incubated for 18 hrs by p53-dependent luciferase transcriptional activation assay; format: cell-based
Outline: (§2)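 U2OS cells stably carrying the p53-responsive BP100-luc reporter and a CMV-lacZ control were seeded at 100,000 per well 24 h before dosing at 30 μM. Lysates were assayed for luciferase and β-gal activity. […] Each value is the average of at least three measurements, with standard deviation.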

[4] = molecular target: T2, Tumour suppressor p53/oncoprotein Mdm2 (Homo sapiens) (UniProt P04637+Q00987); experiment: Inhibition of MDM2/p53 interaction in human U2OS cells assessed as increase in MDM2 level at 30 uM incubated for 16 hrs by Western blot analysis; format: cell-based
Outline: (§3)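 Exponentially growing U2OS cells were treated at 30 μM for 16 h, then lysed in RIPA with 1 mM PMSF and protease inhibitors. Lysates were resolved by SDS-PAGE and blotted. Blots were blocked in PBS with 5% milk and 0.1% Tween 20.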

[5] = molecular target: T2, Tumour suppressor p53/oncoprotein Mdm2 (Homo sapiens); experiment: Inhibition of MDM2/p53 interaction in human U2OS cells assessed as increase in p53 level at 30 uM incubated for 16 hrs by Western blot analysis; format: cell-based; outline: as §3
[6] = molecular target: T2, Tumour suppressor p53/oncoprotein Mdm2 (Homo sapiens); experiment: Inhibition of MDM2/p53 interaction in human U2OS cells assessed as increase in p21 level at 30 uM incubated for 16 hrs by Western blot analysis; format: cell-based; outline: as §3
Protein Mdm4 = molecular target: T3, Protein Mdm4 (Homo sapiens, UniProt O15151); experiment: Binding affinity to MDMX (unknown origin) by using (FITC)-labeled p53 peptide based fluorescence polarization competitive assay
T3 sequence (O15151 whole entry): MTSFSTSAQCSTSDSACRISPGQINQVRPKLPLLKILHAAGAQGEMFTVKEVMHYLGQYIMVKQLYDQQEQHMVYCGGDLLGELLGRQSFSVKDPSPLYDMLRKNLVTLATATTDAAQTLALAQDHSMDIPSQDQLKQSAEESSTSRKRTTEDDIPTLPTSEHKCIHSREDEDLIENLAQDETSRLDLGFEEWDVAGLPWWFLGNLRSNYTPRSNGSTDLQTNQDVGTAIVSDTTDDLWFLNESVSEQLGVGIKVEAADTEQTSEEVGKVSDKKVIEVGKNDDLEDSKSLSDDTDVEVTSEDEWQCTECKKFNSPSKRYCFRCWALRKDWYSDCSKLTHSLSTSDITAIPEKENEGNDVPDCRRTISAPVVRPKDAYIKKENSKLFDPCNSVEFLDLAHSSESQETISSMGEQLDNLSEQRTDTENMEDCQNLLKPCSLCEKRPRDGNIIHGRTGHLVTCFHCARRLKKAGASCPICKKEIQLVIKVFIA

[7] = Enzymatic stability assessed as pronase (unknown origin)-mediated compound hydrolysis at pH 7.8 at 0.1 mg/ml incubated for 24 hrs by HPLC-MS analysis; format: ADME; conditions: buffer, pH 7.8, 24 h; outline: as §1
HCT-116 [8] = experiment: Antiproliferative activity against human HCT116 cells expressing wild-type p53 assessed as reduction in cell viability at 200 uM incubated for 48 hrs by MTT assay
HCT-116 [9] = experiment: Antiproliferative activity against human HCT116 cells harboring p53 deletion mutant assessed as reduction in cell viability at 200 uM incubated for 48 hrs by MTT assay
[10] = molecular target: T1, E3 ubiquitin-protein ligase Mdm2; experiment: Binding affinity to human MDM2 (17-125 residues) by NMR spectroscopic analysis
Outline: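 Uniformly 15N/13C-labelled human MDM2 residues 17–125 was analysed free and with ligand. Sensitivity-enhanced 1H–15N HSQC and 3D HNCA spectra were recorded for resonance assignment. Buffer was 50 mM sodium phosphate, 100 NaCl, 1 mM EDTA, 0.02% sodium azide and 2 mM DTT, pH 6.8, with 10% D2O.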
Target sequence in this assay (Q00987 whole entry, looked up): as the sequence (Q00987 whole entry) above

[11] = molecular target: T1, E3 ubiquitin-protein ligase Mdm2; experiment: Potency index, ratio of p53 binding affinity to compound binding affinity to human MDM2 (17-125 residues) by NMR spectroscopic analysis
Target sequence in this assay (Q00987 whole entry, looked up): as the sequence (Q00987 whole entry) above

[12] = molecular target: Cellular tumor antigen p53 (Homo sapiens) (UniProt P04637); experiment: Activation of p53 in human U2OS cells cotransfected with BP100-luc and CMV-lacZ gene assessed as lacZ gene expression at 30 uM incubated for 18 hrs by p53-dependent luciferase transcriptional activation assay; format: cell-based; outline: as §2
[13] = molecular target: T1, E3 ubiquitin-protein ligase Mdm2; experiment: Potency index, ratio of p53 IC50 to test compound IC50 for binding affinity to human MDM2 expressed in Escherichia coli expression system by using (FITC)-labeled p53 peptide based fluorescence polarization competitive assay
Target sequence in this assay (Q00987 whole entry, looked up): as the sequence (Q00987 whole entry) above

Chain of Cellular tumor antigen p53 (Homo sapiens) (P04637 whole entry, looked up): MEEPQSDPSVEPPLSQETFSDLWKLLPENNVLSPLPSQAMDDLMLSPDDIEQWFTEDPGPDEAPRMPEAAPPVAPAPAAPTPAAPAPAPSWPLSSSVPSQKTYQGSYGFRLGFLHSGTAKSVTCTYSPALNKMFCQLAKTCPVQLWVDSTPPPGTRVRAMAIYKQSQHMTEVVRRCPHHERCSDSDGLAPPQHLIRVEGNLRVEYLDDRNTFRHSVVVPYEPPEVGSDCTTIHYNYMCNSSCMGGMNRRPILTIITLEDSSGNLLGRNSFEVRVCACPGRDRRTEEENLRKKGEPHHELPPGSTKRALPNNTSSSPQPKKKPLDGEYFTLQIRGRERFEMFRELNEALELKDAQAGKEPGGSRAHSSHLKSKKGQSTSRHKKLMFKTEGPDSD
T2 sequence (P04637 whole entry, looked up): as above
T2 sequence (Q00987 whole entry, looked up): as the sequence (Q00987 whole entry) above

SMILES | IC50 [1] | Stability [2] | pIC50 [1] | Activity [3] | inhibition [4] | inhibition [5] | inhibition [6] | pIC50 (Protein Mdm4) | Stability [7] | inhibition (HCT-116 [8]) | Activity (HCT-116 [9]) | pKd [1] | Activity [10] | Ratio [11] | Activity [12] | pKd (Protein Mdm4) | Ratio IC50 [13]
CC(=O)N[C@@H](CC(C)C)CN(CC(=O)N[C@@H](Cc1ccccc1)CN(CC(=O)N[C@@H](CCC(=O)O)CN(CC(=O)N[C@@H](C)CN(CC(=O)N[C@@H](CCCCN)CN(CC(=O)N[C@@H](CC(C)C)CN(CC(=O)N[C@@H](C)CN(CC(N)=O)S(C)(=O)=O)S(=O)(=O)CC(C)C)S(C)(=O)=O)S(C)(=O)=O)S(C)(=O)=O)S(C)(=O)=O)S(=O)(=O)c1ccc(Cl)cc1 | Not Active |  |  |  |  |  |  |  |  |  |  |  |  |  |  |  | 
CC(=O)N[C@@H](CC(C)C)CN(CC(=O)N[C@@H](Cc1ccccc1)CN(CC(=O)N[C@@H](CCC(=O)O)CN1CC(=O)N[C@@H](Cc2c[nH]c3ccccc23)CN(S(C)(=O)=O)CC(=O)N[C@@H](CCCCN)CN(CC(=O)N[C@@H](CC(C)C)CN(CC(=O)N[C@@H](C)CN(CC(N)=O)S(C)(=O)=O)S(=O)(=O)CC(C)C)S(=O)(=O)CCCC/C=C/CCCCS1(=O)=O)S(C)(=O)=O)S(=O)(=O)c1ccc(Cl)cc1 |  | Stable | 5.72 | 70% | Active | Active | Active | 5.41 | Stable | Active | Active |  |  |  |  |  | 
CC(=O)N[C@@H](CC(C)C)CN(CC(=O)N[C@@H](Cc1ccccc1)CN(CC(=O)N[C@@H](CCC(=O)O)CN(CC(=O)N[C@@H](Cc1c[nH]c2ccccc12)CN(CC(=O)N[C@@H](CCCCN)CN(CC(=O)N[C@@H](CC1CCC1)CN(CC(=O)N[C@@H](C)CN(CC(N)=O)S(C)(=O)=O)S(=O)(=O)CC(C)C)S(C)(=O)=O)S(C)(=O)=O)S(C)(=O)=O)S(C)(=O)=O)S(=O)(=O)c1ccc(Cl)cc1 |  | Stable | 6.05 | Active |  |  |  | 5.44 | Stable | Active | Active | 7.59 | Active | 10 | inactive | 6.66 | 
CC(=O)N[C@@H](CC(C)C)CN(CC(=O)N[C@@H](Cc1ccccc1)CN(CC(=O)N[C@@H](CCC(=O)O)CN1CC(=O)N[C@@H](Cc2c[nH]c3ccccc23)CN(S(C)(=O)=O)CC(=O)N[C@@H](CCCCN)CN(CC(=O)N[C@@H](CC(C)C)CN(CC(=O)N[C@@H](C)CN(CC(N)=O)S(C)(=O)=O)S(=O)(=O)CC(C)C)S(=O)(=O)CC/C=C/CCCCS1(=O)=O)S(C)(=O)=O)S(=O)(=O)c1ccc(Cl)cc1 |  | Stable | 5.44 | 25% | Active | Active | Active | 5.18 | Stable |  |  |  |  |  |  |  | 
CC(=O)N[C@@H](CC(C)C)CN(CC(=O)N[C@@H](Cc1ccccc1)CN(CC(=O)N[C@@H](CCC(=O)O)CN(CC(=O)N[C@@H](Cc1c[nH]c2ccccc12)CN(CC(=O)N[C@@H](CCCCN)CN(CC(=O)N[C@@H](CC(C)C)CN(CC(=O)N[C@@H](C)CN(CC(N)=O)S(C)(=O)=O)S(=O)(=O)CC(C)C)S(C)(=O)=O)S(C)(=O)=O)S(C)(=O)=O)S(C)(=O)=O)S(=O)(=O)c1ccc(Cl)cc1 |  | Stable | 5.55 | Active |  |  |  | 5.22 | Stable |  |  | 7.24 |  |  | inactive | 6.43 | 1.5
CC(=O)N[C@@H](CC(C)C)CN(CC(=O)N[C@@H](Cc1ccccc1)CN(CC(=O)N[C@@H](CCC(=O)O)CN(CC(=O)N[C@@H](Cc1c[nH]c2ccccc12)CN(CC(=O)N[C@@H](CCCCN)CN(CC(=O)N[C@@H](CC1CCCCC1)CN(CC(=O)N[C@@H](C)CN(CC(N)=O)S(C)(=O)=O)S(=O)(=O)CC(C)C)S(C)(=O)=O)S(C)(=O)=O)S(C)(=O)=O)S(C)(=O)=O)S(=O)(=O)c1ccc(Cl)cc1 |  | Stable |  |  |  |  |  |  | Stable |  |  |  |  |  |  |  | 
